ChEMBL document CHEMBL3864121, “Development of ebsulfur analogues as potent antibacterials against methicillin-resistant Staphylococcus aureus” (Bioorg Med Chem, 2016)
Converted amounts (≈) assume the structure as drawn.

test system: Staphylococcus aureus; assay: Antibacterial activity against methicillin-sensitive Staphylococcus aureus ATCC 6538 measured after overnight incubation by broth double-dilution method; format: functional; conditions: not given
Outline: (§1)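 MIC by broth double-dilution in liquid Mueller-Hinton medium. Values are reported in µg/mL.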

SMILES	MIC
CC(C)(C)n1sc2ccccc2c1=O	15.6 µg/mL (≈ 75.3 µM)
O=c1c2ccccc2sn1-c1ccc(Br)cc1	2 µg/mL (≈ 6.53 µM)

test system: Staphylococcus aureus; assay: Antibacterial activity against methicillin-sensitive Staphylococcus aureus ATCC 25923 measured after overnight incubation by broth double-dilution method; format: functional; conditions: not given; outline: as §1

SMILES	MIC
CC(C)(C)n1sc2ccccc2c1=O	15.6 µg/mL (≈ 75.3 µM)
O=c1c2ccccc2sn1-c1ccc(Br)cc1	2 µg/mL (≈ 6.53 µM)

test system: Staphylococcus aureus; assay: Antibacterial activity against methicillin-sensitive Staphylococcus aureus ATCC 29213 measured after overnight incubation by broth double-dilution method; format: functional; conditions: not given; outline: as §1

SMILES	MIC
CC(C)(C)n1sc2ccccc2c1=O	15.6 µg/mL (≈ 75.3 µM)
O=c1c2ccccc2sn1-c1ccc(Br)cc1	2 µg/mL (≈ 6.53 µM)

test system: Staphylococcus aureus; assay: Antibacterial activity against methicillin-resistant Staphylococcus aureus ATCC 33591 measured after overnight incubation by broth double-dilution method; format: functional; conditions: not given; outline: as §1

SMILES	MIC
CC(C)(C)n1sc2ccccc2c1=O	3.9 µg/mL (≈ 18.8 µM)
O=c1c2ccccc2sn1-c1ccc(Br)cc1	0.5 µg/mL (≈ 1.63 µM)

test system: Staphylococcus aureus; assay: Antibacterial activity against methicillin-resistant Staphylococcus aureus 1 measured after overnight incubation by broth double-dilution method; format: functional; conditions: not given; outline: as §1

SMILES	MIC
O=c1c2ccccc2sn1-c1ccc(Br)cc1	3.9 µg/mL (≈ 12.7 µM)

test system: Staphylococcus aureus; assay: Antibacterial activity against methicillin-resistant Staphylococcus aureus 2 measured after overnight incubation by broth double-dilution method; format: functional; conditions: not given; outline: as §1

SMILES	MIC
CC(C)(C)n1sc2ccccc2c1=O	15.6 µg/mL (≈ 75.3 µM)
O=c1c2ccccc2sn1-c1ccc(Br)cc1	2 µg/mL (≈ 6.53 µM)

test system: Staphylococcus aureus; assay: Antibacterial activity against methicillin-resistant Staphylococcus aureus BRS3 measured after overnight incubation by broth double-dilution method; format: functional; conditions: not given; outline: as §1

SMILES	MIC
CC(C)(C)n1sc2ccccc2c1=O	15.6 µg/mL (≈ 75.3 µM)
O=c1c2ccccc2sn1-c1ccc(Br)cc1	3.9 µg/mL (≈ 12.7 µM)

test system: Staphylococcus aureus; assay: Antibacterial activity against methicillin-resistant Staphylococcus aureus C1 measured after overnight incubation by broth double-dilution method; format: functional; conditions: not given; outline: as §1

SMILES	MIC
O=c1c2ccccc2sn1-c1ccc(Br)cc1	2 µg/mL (≈ 6.53 µM)

test system: Staphylococcus aureus; assay: Antibacterial activity against methicillin-resistant Staphylococcus aureus C2 measured after overnight incubation by broth double-dilution method; format: functional; conditions: not given; outline: as §1

SMILES	MIC
O=c1c2ccccc2sn1-c1ccc(Br)cc1	2 µg/mL (≈ 6.53 µM)

test system: Staphylococcus aureus; assay: Antibacterial activity against methicillin-resistant Staphylococcus aureus C7 measured after overnight incubation by broth double-dilution method; format: functional; conditions: not given; outline: as §1

SMILES	MIC
CC(C)(C)n1sc2ccccc2c1=O	15.6 µg/mL (≈ 75.3 µM)
O=c1c2ccccc2sn1-c1ccc(Br)cc1	1 µg/mL (≈ 3.27 µM)

test system: Staphylococcus aureus; assay: Antibacterial activity against methicillin-resistant Staphylococcus aureus C14 measured after overnight incubation by broth double-dilution method; format: functional; conditions: not given; outline: as §1

SMILES	MIC
CC(C)(C)n1sc2ccccc2c1=O	15.6 µg/mL (≈ 75.3 µM)
O=c1c2ccccc2sn1-c1ccc(Br)cc1	3.9 µg/mL (≈ 12.7 µM)

test system: Staphylococcus aureus; assay: Antibacterial activity against methicillin-resistant Staphylococcus aureus C16 measured after overnight incubation by broth double-dilution method; format: functional; conditions: not given; outline: as §1

SMILES	MIC
CC(C)(C)n1sc2ccccc2c1=O	15.6 µg/mL (≈ 75.3 µM)
O=c1c2ccccc2sn1-c1ccc(Br)cc1	3.9 µg/mL (≈ 12.7 µM)

test system: Staphylococcus aureus; assay: Antibacterial activity against methicillin-resistant Staphylococcus aureus C19 measured after overnight incubation by broth double-dilution method; format: functional; conditions: not given; outline: as §1

SMILES	MIC
O=c1c2ccccc2sn1-c1ccc(Br)cc1	2 µg/mL (≈ 6.53 µM)

test system: Staphylococcus aureus; assay: Antibacterial activity against methicillin-resistant Staphylococcus aureus G1 measured after overnight incubation by broth double-dilution method; format: functional; conditions: not given; outline: as §1

SMILES	MIC
O=c1c2ccccc2sn1-c1ccc(Br)cc1	2 µg/mL (≈ 6.53 µM)

test system: Staphylococcus aureus; assay: Antibacterial activity against methicillin-resistant Staphylococcus aureus G6 measured after overnight incubation by broth double-dilution method; format: functional; conditions: not given; outline: as §1

SMILES	MIC
CC(C)(C)n1sc2ccccc2c1=O	15.6 µg/mL (≈ 75.3 µM)
O=c1c2ccccc2sn1-c1ccc(Br)cc1	3.9 µg/mL (≈ 12.7 µM)

test system: Staphylococcus aureus; assay: Antibacterial activity against methicillin-resistant Staphylococcus aureus G12 measured after overnight incubation by broth double-dilution method; format: functional; conditions: not given; outline: as §1

SMILES	MIC
CC(C)(C)n1sc2ccccc2c1=O	15.6 µg/mL (≈ 75.3 µM)
O=c1c2ccccc2sn1-c1ccc(Br)cc1	2 µg/mL (≈ 6.53 µM)

test system: Staphylococcus aureus; assay: Antibacterial activity against methicillin-resistant Staphylococcus aureus G14 measured after overnight incubation by broth double-dilution method; format: functional; conditions: not given; outline: as §1

SMILES	MIC
CC(C)(C)n1sc2ccccc2c1=O	15.6 µg/mL (≈ 75.3 µM)
O=c1c2ccccc2sn1-c1ccc(Br)cc1	2 µg/mL (≈ 6.53 µM)

test system: Staphylococcus aureus; assay: Antibacterial activity against methicillin-resistant Staphylococcus aureus NRS4 measured after overnight incubation by broth double-dilution method; format: functional; conditions: not given; outline: as §1

SMILES	MIC
CC(C)(C)n1sc2ccccc2c1=O	15.6 µg/mL (≈ 75.3 µM)
O=c1c2ccccc2sn1-c1ccc(Br)cc1	3.9 µg/mL (≈ 12.7 µM)

test system: Staphylococcus aureus; assay: Antibacterial activity against methicillin-resistant Staphylococcus aureus NRS51 measured after overnight incubation by broth double-dilution method; format: functional; conditions: not given; outline: as §1

SMILES	MIC
O=c1c2ccccc2sn1-c1ccc(Br)cc1	2 µg/mL (≈ 6.53 µM)

test system: Staphylococcus aureus; assay: Antibacterial activity against methicillin-resistant Staphylococcus aureus NRS77 measured after overnight incubation by broth double-dilution method; format: functional; conditions: not given; outline: as §1

SMILES	MIC
CC(C)(C)n1sc2ccccc2c1=O	15.6 µg/mL (≈ 75.3 µM)
O=c1c2ccccc2sn1-c1ccc(Br)cc1	2 µg/mL (≈ 6.53 µM)

test system: Staphylococcus aureus; assay: Antibacterial activity against methicillin-resistant Staphylococcus aureus S14 measured after overnight incubation by broth double-dilution method; format: functional; conditions: not given; outline: as §1

SMILES	MIC
CC(C)(C)n1sc2ccccc2c1=O	2 µg/mL (≈ 9.65 µM)
O=c1c2ccccc2sn1-c1ccc(Br)cc1	≤ 0.25 µg/mL

test system: Staphylococcus aureus; assay: Antibacterial activity against methicillin-resistant Staphylococcus aureus S17 measured after overnight incubation by broth double-dilution method; format: functional; conditions: not given; outline: as §1

SMILES	MIC
CC(C)(C)n1sc2ccccc2c1=O	15.6 µg/mL (≈ 75.3 µM)
O=c1c2ccccc2sn1-c1ccc(Br)cc1	3.9 µg/mL (≈ 12.7 µM)

test system: Staphylococcus aureus; assay: Antibacterial activity against methicillin-resistant Staphylococcus aureus S22 measured after overnight incubation by broth double-dilution method; format: functional; conditions: not given; outline: as §1

SMILES	MIC
CC(C)(C)n1sc2ccccc2c1=O	15.6 µg/mL (≈ 75.3 µM)
O=c1c2ccccc2sn1-c1ccc(Br)cc1	2 µg/mL (≈ 6.53 µM)

test system: Staphylococcus aureus; assay: Antibacterial activity against methicillin-resistant Staphylococcus aureus S24 measured after overnight incubation by broth double-dilution method; format: functional; conditions: not given; outline: as §1

SMILES	MIC
CC(C)(C)n1sc2ccccc2c1=O	15.6 µg/mL (≈ 75.3 µM)
O=c1c2ccccc2sn1-c1ccc(Br)cc1	2 µg/mL (≈ 6.53 µM)

test system: Staphylococcus aureus; assay: Antibacterial activity against methicillin-resistant Staphylococcus aureus USA100 measured after overnight incubation by broth double-dilution method; format: functional; conditions: not given; outline: as §1

SMILES	MIC
CC(C)(C)n1sc2ccccc2c1=O	15.6 µg/mL (≈ 75.3 µM)

test system: Staphylococcus aureus; assay: Antibacterial activity against methicillin-resistant Staphylococcus aureus USA200 measured after overnight incubation by broth double-dilution method; format: functional; conditions: not given; outline: as §1

SMILES	MIC
CC(C)(C)n1sc2ccccc2c1=O	15.6 µg/mL (≈ 75.3 µM)
O=c1c2ccccc2sn1-c1ccc(Br)cc1	3.9 µg/mL (≈ 12.7 µM)

test system: Staphylococcus aureus; assay: Antibacterial activity against methicillin-resistant Staphylococcus aureus USA300 measured after overnight incubation by broth double-dilution method; format: functional; conditions: not given; outline: as §1

SMILES	MIC
CC(C)(C)n1sc2ccccc2c1=O	15.6 µg/mL (≈ 75.3 µM)
O=c1c2ccccc2sn1-c1ccc(Br)cc1	3.9 µg/mL (≈ 12.7 µM)

test system: Staphylococcus aureus; assay: Antibacterial activity against methicillin-resistant Staphylococcus aureus USA600 measured after overnight incubation by broth double-dilution method; format: functional; conditions: not given; outline: as §1

SMILES	MIC
CC(C)(C)n1sc2ccccc2c1=O	15.6 µg/mL (≈ 75.3 µM)
O=c1c2ccccc2sn1-c1ccc(Br)cc1	3.9 µg/mL (≈ 12.7 µM)

test system: Staphylococcus epidermidis; assay: Antibacterial activity against Staphylococcus epidermidis ATCC 35984 measured after overnight incubation by broth double-dilution method; format: functional; conditions: RP62A
Outline: (§2)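 MIC by broth double-dilution in Mueller-Hinton medium. Re-testing at the time-kill inoculum used 1×10^6 CFU/mL.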

SMILES	MIC
CC(C)(C)n1sc2ccccc2c1=O	15.6 µg/mL (≈ 75.3 µM)
O=c1c2ccccc2sn1-c1ccc(Br)cc1	2 µg/mL (≈ 6.53 µM)

test system: Enterococcus faecalis; assay: Antibacterial activity against Enterococcus faecalis ATCC 29212 measured after overnight incubation by broth double-dilution method; format: functional; conditions: not given; outline: as §2

SMILES	MIC
CC(C)(C)n1sc2ccccc2c1=O	15.6 µg/mL (≈ 75.3 µM)

test system: Enterococcus faecalis; assay: Antibacterial activity against Enterococcus faecalis ATCC 49533 measured after overnight incubation by broth double-dilution method; format: functional; conditions: not given; outline: as §2

SMILES	MIC
CC(C)(C)n1sc2ccccc2c1=O	125 µg/mL (≈ 603 µM)
O=c1c2ccccc2sn1-c1ccc(Br)cc1	15.6 µg/mL (≈ 50.9 µM)

test system: Enterococcus faecium; assay: Antibacterial activity against Enterococcus faecium BM4105-RF measured after overnight incubation by broth double-dilution method; format: functional; conditions: not given; outline: as §1

SMILES	MIC
CC(C)(C)n1sc2ccccc2c1=O	7.8 µg/mL (≈ 37.6 µM)
O=c1c2ccccc2sn1-c1ccc(Br)cc1	7.8 µg/mL (≈ 25.5 µM)

test system: Enterococcus; assay: Antibacterial activity against Vancomycin-resistant Enterococcus measured after overnight incubation by broth double-dilution method; format: functional; conditions: not given; outline: as §1

SMILES	MIC
CC(C)(C)n1sc2ccccc2c1=O	3.9 µg/mL (≈ 18.8 µM)
O=c1c2ccccc2sn1-c1ccc(Br)cc1	2 µg/mL (≈ 6.53 µM)

test system: Listeria monocytogenes; assay: Antibacterial activity against Listeria monocytogenes ATCC 19115 measured after overnight incubation by broth double-dilution method; format: functional; conditions: not given; outline: as §2

SMILES	MIC
CC(C)(C)n1sc2ccccc2c1=O	3.9 µg/mL (≈ 18.8 µM)
O=c1c2ccccc2sn1-c1ccc(Br)cc1	2 µg/mL (≈ 6.53 µM)

test system: Mycolicibacterium smegmatis; assay: Antibacterial activity against Mycobacterium smegmatis MC2-155 measured after overnight incubation by broth double-dilution method; format: functional; conditions: str. MC2 155; outline: as §1

SMILES	MIC
CC(C)(C)n1sc2ccccc2c1=O	3.9 µg/mL (≈ 18.8 µM)
O=c1c2ccccc2sn1-c1ccc(Br)cc1	0.5 µg/mL (≈ 1.63 µM)
